Converted amounts (≈) assume the structure as drawn. Some results are limits rather than exact numbers.

The values that follow come from ChEMBL document CHEMBL4038332, “Substituted N-Phenyl-5-(2-(phenylamino)thiazol-4-yl)isoxazole-3-carboxamides Are Valuable Antitubercular Candidates that Evade Innate Efflux Machinery” (J Med Chem, 2017).

Series [1] has as its system Mycobacterium tuberculosis. The series can be described thus: Antimycobacterial activity against wild type Mycobacterium tuberculosis H37Rv incubated for 14 days by broth microdilution assay. The series is classed as functional. Particulars: 336 h.
A short description of series [2]: Selectivity index, ratio of IC50 for human MDM cells to MIC90 for Mycobacterium tuberculosis H37Rv. In kind it is toxicity. Conditions: read-out: Selectivity Index.
For series [3], the system named is Pseudomonas aeruginosa. The series can be described thus: Antibacterial activity against Pseudomonas aeruginosa ATCC 27853 after 24 hrs by spectrophotometric analysis. In kind it is functional. Conditions: ATCC 27853, 24 h. In outline: (§1)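 Log-phase culture in Mueller Hinton broth at 37 °C with shaking for 3-4 h, pelleted, adjusted at 600 nm in 10 mM phosphate buffer pH 7. Final inoculum approx. 5 × 10^5 CFU/mL. Twofold serial dilutions, final 100 to 0.2 µg/mL. Aerobic incubation 24 h at 37 °C. MIC is the lowest concentration with no visible growth, also read by resazurin (no blue-to-pink change).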

Series [4] can be described thus: Intrinsic clearance in human liver microsomes at 1 uM by HPLC-MS/MS analysis. Conditions: read-out: CLH. The series is classed as ADME, microsome. In outline:
(§2)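 Compound at 1 µM incubated 60 min at 37 °C with pooled HLM (1 mg protein/mL) and an NADPH-regenerating system in 100 mM PBS pH 7.4, after 5 min preheating. Sampled at 0, 15, 30, 60 min, quenched with two volumes of acetonitrile, centrifuged, and supernatant analysed by HPLC-MS/MS. CLint = (0.693/t1/2) × (mL incubation/mg microsomes) × 45 mg/g liver × 20 g liver/kg.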
On the technique in general: Microsomes from liver hold many membrane-bound enzymes, among them those of drug oxidation.

The nature of series [5]: Half life in human liver microsomes at 1 uM by HPLC-MS/MS analysis. The series is classed as ADME, microsome. In outline:
as §2

In series [6] the test system is Mycobacterium tuberculosis. The series is described as follows: Antimycobacterial activity against nonreplicating Mycobacterium tuberculosis H37Rv ATCC 27924 incubated for 5 days under hypoxic condition followed by 2 days incubation under normal atmosphere by MTT dye based broth microdilution assay. In kind it is functional. In outline:
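Mtb H37Rv ATCC27924 adapted to hypoxia: grown in 8 mL MB7H9, tubes tightly capped and sealed, standing at 37 °C for 8 weeks; methylene blue (final 1.5 µg/mL) monitored O2 depletion. Cells exposed to varying compound concentrations 5 days at 37 °C in anaerobic jar (indicator strip), then 2 days normal atmosphere recovery; MTT to final 2.5%, overnight at room temperature; MIC = lowest concentration with no colour change; triplicate.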
A general note: Formazan colour is commonly taken as a measure of viable cells.

Series [7] is described as follows: Cytotoxicity against human MDM cells assessed as reduction in cell viability after 3 days by AlamarBlue assay. In kind it is cell-based. Conditions: 72 h. The method in brief:
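Macrophages came from healthy donors' PBMC (Ficoll gradient), differentiated 7 days in RPMI-1640/10% FCS with 20 ng/mL M-CSF at 37 °C, 5% CO2. 5 × 10^4 cells/well exposed to compounds for 3 days. Viability by AlamarBlue fluorescence (ex 540/35, em 590/20). IC50 taken as the highest concentration leaving 50% of cells viable relative to control.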
In general terms: Resazurin is reduced to fluorescent resorufin, in cell work by metabolically active cells.

Series [8] has as its system Escherichia coli. The series can be described thus: Antibacterial activity against Escherichia coli ATCC 25922 after 24 hrs by spectrophotometric analysis. The series is classed as functional. Particulars: ATCC 25922, 24 h. The method in brief:
as §1

Series [9] concerns Staphylococcus aureus. The series is described as follows: Antibacterial activity against Staphylococcus aureus ATCC 25923 after 24 hrs by spectrophotometric analysis. The series is classed as functional. Conditions: ATCC 25923, 24 h. The method in brief: as §1
The test system of series [10] is Enterococcus faecium. The series is described as follows: Antibacterial activity against Enterococcus faecium ATCC 35667 after 24 hrs by spectrophotometric analysis. Conditions: ATCC 35667, 24 h. The series is classed as functional. In outline:
as §1

The test system of series [11] is Candida albicans. The series is described as follows: Antifungal activity against Candida albicans ATCC 11006 after 48 hrs by spectrophotometric analysis. The series is classed as functional. Conditions: ATCC 11006, 48 h. The method in brief: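 Broth microdilution in RPMI per CLSI M27-A3. Inoculum adjusted to 0.5 McFarland in phosphate buffer, diluted to about 10^3 CFU/mL final and used within 30 min. Compounds at final 100 to 0.2 µg/mL (twofold). Aerobic incubation 48 h at 37 °C. MIC is the lowest concentration without visible growth, also checked by resazurin colour change.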

Series [12] concerns Mycobacterium tuberculosis. The series can be described thus: Antimycobacterial activity against wild type Mycobacterium tuberculosis H37Rv incubated for 14 days in presence of Verapamil by broth microdilution assay. Conditions: 336 h. In kind it is functional.
The subject of series [13] is Mycobacterium tuberculosis. The series is described as follows: Antimycobacterial activity against wild type Mycobacterium tuberculosis H37Rv incubated for 14 days in presence of Thioridazine by broth microdilution assay. The series is classed as functional. Conditions: 336 h.
Series [14] deals with Mycobacterium tuberculosis H37Rv. The series is described as follows: Inhibition of efflux pump in wild type Mycobacterium tuberculosis H37Rv assessed as increase in accumulation of ethidium bromide by measuring relative final fluorescence index at 2.6 uM measured every second for 60 mins in absence of glucose by real time fluorimetric method.

On to `O=C(NC12CC3CC(CC(C3)C1)C2)c1cc(-c2csc(Nc3cc(Cl)cc(Cl)c3)n2)on1`, for which the MIC90 in [1] is above 64 µg/mL.

With `c1cc(Nc2nc(-c3ccncc3)cs2)ccn1`, the MIC90 in [1] is above 64 µg/mL. In series [1], `Cc1sc(Nc2cc(Cl)cc(Cl)c2)nc1-c1csc(Nc2cc(Cl)cc(Cl)c2)n1` showed an MIC90 above 64 µg/mL. For the compound `COc1ccc(-c2cc(-c3csc(Nc4cc(Cl)cc(Cl)c4)n3)on2)cc1`, the MIC90 in series [1] is above 64 µg/mL. With `Cc1ccc(Nc2nc(-c3cc(C(=O)O)nn3C)cs2)cc1`, in [1], the MIC90 was above 64 µg/mL. In [1], `Cc1ccc(Nc2nc(-c3cc(CO)no3)cs2)cc1` showed an MIC90 of 16 to 32 µg/mL. Same read-out and setting: next, `Clc1cc(Cl)cc(Nc2nc(-c3ccncc3)cs2)c1`: above 64 µg/mL; `Cc1sc(N)nc1-c1csc(Nc2cc(Cl)cc(Cl)c2)n1`: 8 to 16 µg/mL; `Cc1ccc(Nc2nc(-c3cc(C(=O)NC45CC6CC(CC(C6)C4)C5)no3)cs2)cc1`: above 64 µg/mL.

Take `Cc1ccc(Nc2nc(-c3cc(C(=O)N4CCCCC4)no3)cs2)cc1`: the MIC90 in series [1] lay in the range of 16 to 32 µg/mL. Take `Cc1ccc(Nc2nc(-c3nc(N)sc3C)cs2)cc1`: the MIC90 in [1] was in the range of 16 to 32 µg/mL.

In series [1], `CNC(=O)c1cc(-c2csc(Nc3ccc(C)cc3)n2)on1` displayed an MIC90 above 64 µg/mL. On the same count and under the same terms, next, `CCN(CC)C(=O)c1cc(-c2csc(Nc3cc(Cl)cc(Cl)c3)n2)n(C)n1`: above 64 µg/mL; `CCN(CC)C(=O)c1cc(-c2csc(Nc3ccc(C)cc3)n2)on1`: 16 to 32 µg/mL. In [1], `Clc1cc(Cl)cc(Nc2nc(-c3c[nH]nn3)cs2)c1` registered an MIC90 above 64 µg/mL. `COc1ccc(-c2cc(-c3csc(Nc4ccc(C)cc4)n3)on2)cc1` yielded an MIC90 in [1] of 4 to 8 µg/mL. Same read-out and setting: under `O=C(O)c1cc(-c2csc(Nc3cc(Cl)cc(Cl)c3)n2)on1` stands above 64 µg/mL. On the same count and under the same terms, under `Cc1ccc(Nc2nc(-c3cc(C(N)=O)no3)cs2)cc1` stands above 64 µg/mL. On the same count and under the same terms, under `CCOC(=O)c1cc(-c2csc(Nc3cc(Cl)cc(Cl)c3)n2)n(C)n1` stands above 64 µg/mL; under `Cc1ccc(Nc2nc(-c3nc(Nc4ccc(C)cc4)sc3C)cs2)cc1`, 4 to 8 µg/mL. `NNC(=O)c1ccncc1` [ISONIAZID]: the MIC90 in series [1] lay in the range of 0.22 to 0.44 µM. As to `O=C(Nc1ccccc1)c1cc(-c2csc(Nc3cc(Cl)cc(Cl)c3)n2)on1`, the selectivity ratio in [2] was above 500. In [1], `Cc1ccc(Nc2nc(-c3cc(-c4nccs4)no3)cs2)cc1` showed an MIC90 above 64 µg/mL. Consider `CC(=O)c1nc(Nc2ccc(C)cc2)sc1C`, for which the MIC90 in [1] was above 64 µg/mL. On to `Cc1ccc(Nc2nc(-c3cc(C(=O)Nc4ccccn4)no3)cs2)cc1`, for which the MIC90 in series [3] was 100 µg/mL (≈ 265 µM); in [1] it was 0.16 to 0.32 µM; in series [6], 1 µg/mL (≈ 2.65 µM); in [8], 100 µg/mL (≈ 265 µM); in series [9] it was 100 µg/mL (≈ 265 µM); in series [10] it was 100 µg/mL (≈ 265 µM). The MIC90 is 100 µg/mL (≈ 265 µM) in series [11], 2 µg/mL in [12] and 1 µg/mL in [13]. In addition, the CLint scaled at 1 µM in [4] is 38.8 mL/min/kg. In addition, in [5], the half-life at 1 µM was determined as 16.1 min. Also, in series [7], the concentration for half-maximal inhibition (IC50) worked out at 140 µM. In [14], the Activity index is 0.17. In [1], `COc1ccc(-c2csc(Nc3ccc(C)cc3)n2)cc1` registered an MIC90 of 3.8 µg/mL. `Cc1ccc(Nc2nc(-c3cc(C(=O)Nc4ccccc4)no3)cs2)cc1`: the MIC90 in series [3] is 100 µg/mL (≈ 266 µM); in series [1], 0.33 to 0.66 µM; in series [6], 1 µg/mL (≈ 2.66 µM); in series [8], 100 µg/mL (≈ 266 µM); in series [9], above 100 µg/mL; in series [10], 100 µg/mL (≈ 266 µM). Further, the MIC90 in series [11] was above 100 µg/mL; in series [12], 2 µg/mL; in series [13] it was 2 µg/mL. In addition, in [4], the CLint scaled at 1 µM turned out to be 17.8 mL/min/kg. The same compound registered a half-life at 1 µM in series [5] of 35.1 min. Besides, the IC50 in series [7] turned out to be 186 µM. Further, the Activity index in series [14] came to 0.22. The selectivity ratio in series [2] was above 500.

`CCOC(=O)c1cc(-c2csc(Nc3ccc(C)cc3)n2)n(C)n1` came in with an MIC90 in series [1] of 16 to 32 µg/mL. For the compound `Cc1ccc(Nc2nc(-c3cc(C(=O)O)no3)cs2)cc1`, the MIC90 in series [1] was above 64 µg/mL. Further, the CLint scaled at 1 µM in series [4] is 43.7 mL/min/kg. In series [5], this compound returned a half-life at 1 µM of 14.3 min.

As to `CC(=O)c1nc(Nc2cc(Cl)cc(Cl)c2)sc1C`, the MIC90 in series [1] is above 64 µg/mL.

In series [1], `Cn1nc(C(=O)O)cc1-c1csc(Nc2cc(Cl)cc(Cl)c2)n1` displayed an MIC90 above 64 µg/mL. As to `CCOC(=O)c1cc(-c2csc(Nc3cc(Cl)cc(Cl)c3)n2)on1`, in series [1], the MIC90 was 4 to 8 µg/mL. Further, the CLint scaled at 1 µM in series [4] turned out to be 189 mL/min/kg. Besides, the half-life at 1 µM in [5] came out at 3.3 min. The compound `CCOC(=O)c1cc(-c2csc(Nc3ccc(C)cc3)n2)on1` returned an MIC90 in series [1] of 1.5 to 3 µM. The CLint scaled at 1 µM in [4] was above 400 mL/min/kg. In addition, the half-life at 1 µM in series [5] is below 1 min.

Consider `CCN(CC)C(=O)c1cc(-c2csc(Nc3ccc(C)cc3)n2)n(C)n1`, for which the MIC90 in series [1] was above 64 µg/mL.

In series [1], `Cc1ccc(Nc2nc(-c3ccncc3)cs2)cc1` registered an MIC90 above 64 µg/mL.

As a reminder, the MIC90 is an inhibitory concentration at the 90% level, which refers to growth in some studies and to a panel of isolates in others. The term half-life denotes the time needed for the level to fall by half in the phase considered. Low values mean fast loss, high ones slow loss. The term IC50 denotes the concentration at which inhibition is half-maximal.
